# This is a sample that favours compounds with a hit; in the whole collection about 0.61% have one here.
# E-selectin induc = E-selectin induction on HUVECs | HUVEC E-selectin immunofluorescence imaging; normalized: neutral wells 0, TNF-alpha wells 100 | activation, % at 7.58 µM | 260,000 compounds, 0.37% hits | AID 686992;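 active = mean E-selectin-positive cell signal at least 10% of the positive control, reached in at least 60% of replicates, without over 20% cell loss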
# Target sequence (P16581 whole entry, looked up): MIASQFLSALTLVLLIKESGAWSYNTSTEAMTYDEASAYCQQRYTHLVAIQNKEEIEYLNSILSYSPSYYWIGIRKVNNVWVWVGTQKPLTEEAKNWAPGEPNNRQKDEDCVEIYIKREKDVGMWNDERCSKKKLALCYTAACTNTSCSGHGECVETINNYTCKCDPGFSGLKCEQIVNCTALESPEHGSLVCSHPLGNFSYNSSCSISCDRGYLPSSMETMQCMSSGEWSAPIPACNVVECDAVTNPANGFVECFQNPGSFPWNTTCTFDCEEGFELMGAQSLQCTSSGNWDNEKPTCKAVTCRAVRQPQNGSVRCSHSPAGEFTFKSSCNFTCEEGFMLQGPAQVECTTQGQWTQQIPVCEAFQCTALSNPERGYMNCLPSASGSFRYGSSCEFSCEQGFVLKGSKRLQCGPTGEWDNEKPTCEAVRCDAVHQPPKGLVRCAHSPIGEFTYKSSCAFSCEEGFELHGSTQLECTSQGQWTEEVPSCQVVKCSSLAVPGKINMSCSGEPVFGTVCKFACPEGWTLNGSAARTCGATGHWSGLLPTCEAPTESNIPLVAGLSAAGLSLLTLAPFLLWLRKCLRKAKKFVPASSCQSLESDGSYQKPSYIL
#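 Test system: HUVEC; input: 3,000 HUVEC/well; measured by: immunofluorescence imaging; read-out: % PE-positive cells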
# XiGFP reactiv = X-chromosome reactivation activator; XiGFP mouse fibroblasts, % GFP-positive cells imaging, 3 d; cells co-treated with 5-aza-dC sensitizer; scaled so ellipticine positive control = 100%; 360,000 compounds, 0.055% hits; activation, % at 7.58 µM;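 active = mean normalized replicate activation at least 10% and every replicate at or above 10%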
#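 assay system = SV40-immortalized XiGFP fibroblast cells, line 68-5-11 | buffer or medium = DMEM plus 5-aza-dC sensitizer | doses = single-point pinned compound dosing | times = 3-day compound exposure, then 15 min fixation at room temperature | benchmarks = positive control ellipticine, 6 µM final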
# F508del corr = CFTR F508del correction in bronchial cells; CFBE cells, YFP halide quenching; stimulated with forskolin plus potentiator P3; % fluorescence drop versus neutral controls; activity (quench increase), % at 7.58 µM; 350,000 compounds, 0.36% hits;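 active = mean added fluorescence quench of at least 8% versus neutral control, with both replicates also reaching 8%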;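 also: cells transiently co-express mutant CFTR-F508del with the halide-sensitive YFP; corrector assay measuring rescue of mutant channel to the surface after 24 h compound exposure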
# A number is an active result; i = inactive; nt = no result given.
SMILES,E-selectin induc,XiGFP reactiv,F508del corr
CC(C)CC#Cc1cnc2c(c1)C(=O)N([C@@H](C)CO)C[C@@H](C)[C@H](CN(C)C(=O)CC1CC1)O2,i,i,i
Cc1ccc(Nc2nc(-c3cccnc3)nc3ccccc23)cc1,i,i,11.9
O=C(O)C[C@H]1C[C@H]2c3cc(NC(=O)Nc4ccc(C(F)(F)F)cc4)ccc3O[C@H]2[C@H](CO)O1,i,i,i
COc1cccc(C(=O)Nc2ccc3c(c2)C(=O)N(C)[C@H]2CC[C@H](CC(=O)N[C@H](C)c4ccccc4)O[C@H]2CO3)c1,i,i,i
O=S(=O)(Nc1cccc(S(=O)(=O)N2CCCC2)c1)c1cccs1,116,i,i
CCCNC(=O)Nc1ccc2c(c1)OC[C@H](C)N(C)C[C@@H](C)[C@@H](OC)CN(C)C2=O,i,i,nt
CCNC(=O)Nc1ccc2c(c1)C(=O)N(C)[C@@H]1CC[C@H](CC(=O)NC3CCCCC3)O[C@@H]1CO2,i,i,i
C[C@H]1CN([C@@H](C)CO)C(=O)c2cccc(NC(=O)C3CCOCC3)c2O[C@@H]1CN(C)C(=O)Nc1ccc(F)cc1,i,i,i
O=C(C1CCC1)N1C[C@@H]2[C@H](c3ccccc31)[C@H](CO)N2S(=O)(=O)c1ccccc1,i,i,i
CCc1ccc(-n2c(=S)sc3c(=O)n(-c4ccccc4C)c(SCC(=O)O)nc32)cc1,60,i,i
CC(=O)Nc1cccc(NC(=O)CN2c3cccc4cccc(c34)S2(=O)=O)c1,i,i,24.4
C[C@@H]1CCCCO[C@H](CN(C)C(=O)Cc2ccccc2)[C@@H](C)CN([C@@H](C)CO)C(=O)c2cc(N(C)C)ccc2O1,i,i,i
Cc1ccc(C(=O)Nc2ccc(S(=O)(=O)N3CCCC3)cc2)cc1,i,i,i
C[C@H](CO)N1C[C@H](C)[C@H](CN(C)S(=O)(=O)c2ccccc2)Oc2ccc(NC(=O)Nc3ccc(F)cc3)cc2CC1=O,41,i,i
CN1CCN(C(=O)C[C@@H]2CC[C@@H]3[C@H](COC[C@H](O)CN3C(=O)C3CCCC3)O2)CC1,i,i,i
C[C@@H]1CN([C@H](C)CO)C(=O)c2cccc(NC(=O)Nc3ccc(F)cc3)c2O[C@@H]1CN(C)C,i,i,i
COCCCN1CC(=O)N2C(c3ccc(OC)c(OC)c3)c3[nH]c4ccccc4c3C[C@H]2C1=O (some centres undefined),nt,i,i
CC(C)(C)[S@@](=O)N1Cc2cc(C(=O)N3CCOCC3)nc(-c3cccc(Br)c3)c2[C@H]1CCO,i,i,i
COC(=O)C[C@H]1CC[C@@H]2[C@@H](COc3ccc(NC(=O)Nc4cccc(F)c4)cc3C(=O)N2C)O1,i,i,i
CNC[C@H]1OCCCC[C@@H](C)Oc2ccc(NC(=O)CCC(F)(F)F)cc2C(=O)N([C@@H](C)CO)C[C@@H]1C,i,i,i
COCOc1cccc(CN2CCC2(C)C(=O)Nc2ccc(C)c(O)c2)c1 (centres undefined),i,i,8.8
C[C@H]1CN([C@@H](C)CO)C(=O)c2cccc(NC(=O)Nc3ccc(F)cc3)c2O[C@@H]1CN(C)C(=O)NC1CCCCC1,69,i,i
C[C@@H]1CCCCO[C@H](CN(C)C)[C@H](C)CN([C@@H](C)CO)C(=O)c2cc(NC(=O)c3ccncc3)ccc2O1,i,i,i
COc1ccccc1S(=O)(=O)Cc1ccc(C(=O)N2CCN(c3ccc(C)cc3)C(C)C2)o1 (centres undefined),i,i,i
CN1c2ccc(-c3ccccc3)cc2[C@@H]2[C@@H](CCN2C(=O)NC2CCCC2)[C@@H]1CO,i,i,i
SMILES,E-selectin induc,XiGFP reactiv,F508del corr
CCC(C)c1nc2ccsc2c(N2CCOC2=O)c1-c1ccccc1 (centres undefined),i,18.8,i
CC(C)(C)c1ccc(OCC(=O)Nc2ccc3c4c(cccc24)C(=O)NC3=O)cc1,i,i,20
Cc1ccccc1-c1cnc2c(c1)C(=O)N([C@H](C)CO)C[C@H](C)[C@@H](CN(C)CC1CCCC1)O2,i,i,i
Cc1ccc(N(C)c2nc(N)nc(N)c2N=O)cc1,i,i,9.9
COc1ccc(S(=O)(=O)N(C)C[C@H]2Oc3c(NS(=O)(=O)c4cn(C)cn4)cccc3C(=O)N([C@H](C)CO)C[C@H]2C)cc1,i,i,i
COC(=O)c1cc(S(=O)(=O)NCC2CCN(CCc3cccs3)CC2)c[nH]1,226,i,i
CO[C@@H]1CN(C)C(=O)c2cc(C#N)ccc2OCC[C@@H]2CC[C@@H](OC)[C@@H](CN(C)C(=O)[C@H]1C)O2,i,i,nt
CO[C@@H]1CN(C)C(=O)c2cc(NS(=O)(=O)c3cccc(F)c3)ccc2OC[C@@H](C)NC[C@H]1C,i,i,i
C[C@H]1CN([C@@H](C)CO)C(=O)Cc2cc(NC(=O)Cc3ccccc3)ccc2O[C@@H]1CN(C)S(C)(=O)=O,i,i,i
CC(=O)Oc1ccc(C2=Cc3ccc(OC(C)=O)cc3OC2C)cc1 (centres undefined),118,i,i
C[C@H]1CN([C@@H](C)CO)C(=O)c2cccc(NC(=O)NC3CCCCC3)c2O[C@@H]1CN(C)C(=O)Nc1ccc(F)cc1,i,i,i

# Source: PubChem
